Here are results for six compounds from ChEMBL document CHEMBL2150970, “Synthesis, anticancer activities and molecular modeling studies of novel indole retinoid derivatives” (Eur J Med Chem, 2012).

The test system of assay [1] is T47D. Description: Cytotoxicity against human T47D cells after 3 days by SRB assay. Format: functional, cell-based. The gist of the method:
(§1)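 Human cancer cells grown in DMEM with 10% FCS and penicillin/streptomycin (CAMA-1 medium also had 1% sodium pyruvate), at 37 °C, 5% CO2. Seeded at 10⁴ cells/well, dosed 24 h later, and exposed 3 days. Fixed with ice-cold 10% TCA for 60 min, stained 10 min with 0.4% SRB at room temperature, washed with 1% acetic acid, dye dissolved in 10 mM Tris base, A515 read. Triplicate runs with matched DMSO controls; IC50 determined.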

The next assay relates to HCT-116. Description: Cytotoxicity against human HCT116 cells after 3 days by SRB assay. It counts as functional, cell-based. In short, it runs like this: as §1
Another assay concerns Huh-7. Kind of assay: Cytotoxicity against human HuH7 cells after 3 days by SRB assay. It counts as functional, cell-based. In short, it runs like this:
as §1
(In general: The SRB assay estimates cell density from bound dye.)

Another assay deals with ZR-75-1. Description: Cytotoxicity against human ZR-75-1 cells after 3 days by SRB assay. It counts as functional, cell-based. To be noted: ZR-75-1, 72 h. The gist of the method:
(§2)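 Cells at 10⁴/well were treated 24 h after seeding and exposed for three days. They were then fixed in ice-cold 10% TCA for 60 min at 4 °C, stained with 0.4% SRB for 10 min at room temperature, washed with 1% acetic acid and solubilised in 10 mM Tris base. Absorbance was read at 515 nm. IC₅₀ was determined in triplicate with DMSO vehicle controls.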

Assay [2] concerns MDA-MB-453. Description: Cytotoxicity against human MDA-MB-453 cells after 3 days by SRB assay. As to conditions: MDA-MB-453, 72 h. Format: functional, cell-based. The gist of the method: as §2
In a further assay the test system is BT-474. Description: Cytotoxicity against human BT474 cells after 3 days by SRB assay. To be noted: BT-474, 72 h. It counts as functional, cell-based. In short, it runs like this:
as §2

Assay [3] concerns MDA-MB-361. Kind of assay: Cytotoxicity against human MDA-MB-361 cells after 3 days by SRB assay. Format: functional, cell-based. To be noted: MDA-MB-361, 72 h. In short, it runs like this:
as §2

Assay [4] concerns MCF7. Description: Cytotoxicity against human MCF7 cells after 3 days by SRB assay. To be noted: MCF7, 72 h. Format: functional, cell-based. In short, it runs like this: as §2
Assay [5] concerns MCF-12A. Description: Cytotoxicity against human MCF12A cells after 3 days by SRB assay. It counts as cell-based. To be noted: 72 h. In short, it runs like this:
as §2

The next assay relates to SK-BR-3. Kind of assay: Cytotoxicity against human SKBR3 cells after 3 days by SRB assay. Format: functional, cell-based. To be noted: SK-BR-3, 72 h. In short, it runs like this: as §2
In assay [6] the test system is MDA-MB-231. Kind of assay: Cytotoxicity against human MDA-MB-231 cells after 3 days by SRB assay. It counts as functional, cell-based. To be noted: MDA-MB-231, 72 h. In short, it runs like this:
as §2

A further assay has as its system BT-20. Kind of assay: Cytotoxicity against human BT20 cells after 3 days by SRB assay. It counts as functional, cell-based. As to conditions: BT-20, 72 h. The gist of the method:
as §2

For assay [7], the system named is MDA-MB-157. Description: Cytotoxicity against human MDA-MB-157 cells after 3 days by SRB assay. Format: functional, cell-based. To be noted: MDA-MB-157, 72 h. The gist of the method:
as §2

Assay [8] deals with MDA-MB-231. Description: Induction of apoptosis in ER-negative human MDA-MB-231 cells assessed as apoptotic cells at 3.6 uM measured on day 4 by Annexin-V-FITC/propidium iodide staining based FACS flow cytometry. It counts as functional. The gist of the method: (§3)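 Cells seeded at 5×10⁵ per plate (37 °C, 5% CO2) and treated the following day at two concentrations. On days 2 and 4 after treatment, 1×10⁶ cells were stained with a FITC Annexin V/propidium iodide kit, kept on ice in the dark, and analysed at once on a FACSCalibur. Mean percentage of Annexin V+/PI+ cells is reported. Controls: matched DMSO, plus camptothecin and 1% v/v H2O2 as positive controls.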

Assay [9] has as its system MDA-MB-231. Description: Induction of apoptosis in ER-negative human MDA-MB-231 cells assessed as apoptotic cells at 1.8 uM measured on day 4 by Annexin-V-FITC/propidium iodide staining based FACS flow cytometry. Format: functional. The gist of the method: as §3
Assay [10] has as its system MDA-MB-231. Kind of assay: Induction of apoptosis in ER-negative human MDA-MB-231 cells assessed as apoptotic cells at 3.6 uM measured on day 2 by Annexin-V-FITC/propidium iodide staining based FACS flow cytometry. It counts as functional. The gist of the method: as §3
A general note: A flow cytometer gives signals particle by particle.

Assay [11] deals with MDA-MB-453. Description: Ratio of IC50 for human MCF12A cells to IC50 for human MDA-MB-453 cells. The gist of the method:
(§4)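 Each IC50 came from the SRB assay after 3 days' exposure: 10⁴ cells/well, TCA fixation, 0.4% SRB, Tris solubilization, A515, triplicates, DMSO control. Ratio is immortalized normal breast MCF-12A IC50 over the breast cancer line's IC50. Media carried 10% FCS plus antibiotics: DMEM for most lines, DMEM with sodium pyruvate for CAMA-1/MDA-MB-157, glucose-rich RPMI for ZR-75-1, McCoy for SK-BR-3.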

The next assay concerns CAMA-1. Kind of assay: Cytotoxicity against human CAMA1 cells after 3 days by SRB assay. It counts as functional, cell-based. To be noted: CAMA-1, 72 h. In short, it runs like this: as §1
Assay [12] relates to MDA-MB-157. Description: Ratio of IC50 for human MCF12A cells to IC50 for human MDA-MB-157 cells. In short, it runs like this:
as §4

Assay [13] deals with MDA-MB-231. Description: Induction of apoptosis in ER-negative human MDA-MB-231 cells assessed as apoptotic cells at 1.83 uM after 3 days by Hoechst staining based fluorescent microscopy. It counts as functional, cell-based.
Assay [14] concerns T47D. Description: Induction of apoptosis in ER-positive human T47D cells assessed as apoptotic cells at IC50 concentration after 3 days by Hoechst staining based fluorescent microscopy. Format: functional, cell-based.
Assay [15] concerns MCF-12A. Description: Ratio of IC50 for human MCF12A cells to IC50 for human BT20 cells. The gist of the method:
as §4

The test system of assay [16] is T47D. Kind of assay: Ratio of IC50 for human MCF12A cells to IC50 for human T47D cells. The gist of the method:
as §4

The subject of assay [17] is MDA-MB-361. Kind of assay: Ratio of IC50 for human MCF12A cells to IC50 for human MDA-MB-361 cells. The gist of the method: as §4
Assay [18] has as its system MCF7. Kind of assay: Ratio of IC50 for human MCF12A cells to IC50 for human MCF7 cells. In short, it runs like this: as §4
For assay [19], the system named is MCF-12A. Kind of assay: Ratio of IC50 for human MCF12A cells to IC50 for human CAMA1 cells. The gist of the method: as §4
The subject of assay [20] is MDA-MB-231. Kind of assay: Induction of apoptosis in ER-negative human MDA-MB-231 cells assessed as apoptotic cells at 1.8 uM measured on day 2 by Annexin-V-FITC/propidium iodide staining based FACS flow cytometry. Format: functional. In short, it runs like this: as §3
Setting [21] is: Homo sapiens, T47D, 72 h, read-out: IC50.
Setting [22] is: Homo sapiens, HCT-116, 72 h, read-out: IC50.
Setting [23] is: Homo sapiens, Huh-7, 72 h, read-out: IC50.

Activity calls are given as the source filed them. No cut-off for these calls is given here.

As to `CC1(C)CCC(C)(C)c2cc(C(=O)/C=C/c3c[nH]c4ccc(C(=O)O)cc34)ccc21`, the IC50 result in the assay on T47D [1] (t47d), with HCT-116 (hct-116) and in the assay with Huh-7 (huh-7) was “Not Active” each time.

`CC1(C)CCC(C)(C)c2cc(C(=O)/C=C/c3c[nH]c4ccc(Cl)cc34)ccc21`: the IC50 (usually the concentration that inhibits the measured activity by half) with T47D [1] (setting [21]) stood at 13.1 µM; in the assay with HCT-116 (setting [22]), 10.7 µM; in the assay with Huh-7 (setting [23]) it was 15.4 µM.

For `CC[C@@]1(O)C(=O)OCc2c1cc1n(c2=O)Cc2cc3ccccc3nc2-1` [CAMPTOTHECIN], the IC50 in the assay on ZR-75-1 was less than 0.01 µM; in the assay with T47D [1] (setting [21]), less than 0.01 µM; in the assay with MDA-MB-453 [2], less than 0.01 µM; in the assay with BT-474 it was 12.8 µM; in the assay with MDA-MB-361 [3], 0.17 µM; in the assay on MCF7 [4], less than 0.01 µM. The IC50 with MCF-12A [5] was less than 0.01 µM; with HCT-116 (setting [22]), less than 0.01 µM; in the assay on SK-BR-3, less than 0.01 µM; in the assay with MDA-MB-231 [6], less than 0.01 µM; in the assay with BT-20, less than 0.01 µM; with Huh-7 (setting [23]), 0.06 µM. In addition, in the assay on MDA-MB-157 [7], it took 0.02 µM to reach half-maximal inhibition (IC50).

Turning to `COc1ccc2[nH]cc(/C=C/C(=O)c3ccc4c(c3)C(C)(C)CCC4(C)C)c2c1`, the values for the IC50 in the assay on T47D [1] (setting [21]), in the assay on HCT-116 (setting [22]) and in the assay with Huh-7 (setting [23]) were 11.4 µM, 13.9 µM and 15.5 µM, respectively.

On to `CC1(C)CCC(C)(C)c2cc(C(=O)/C=C/c3c[nH]c4ccc(Br)cc34)ccc21`, for which the results for the IC50 with T47D [1] (setting [21]), in the assay with HCT-116 (setting [22]) and with Huh-7 (setting [23]) were 11.5 µM, 10.8 µM and 14 µM, respectively.

In the case of `CC1(C)CCC(C)(C)c2cc(C(=O)/C=C/c3c[nH]c4ccccc34)ccc21`, the IC50 with ZR-75-1 is 3.88 µM; with T47D [1] (setting [21]), 0.1 µM; in the assay with MDA-MB-453 [2] it was less than 0.01 µM; in the assay on BT-474 it was 1.91 µM; with MDA-MB-361 [3], 0.06 µM; in the assay on CAMA-1, less than 0.01 µM. Moreover, the IC50 in the assay with MCF7 [4] was 1.71 µM; in the assay on MCF-12A [5], 3.92 µM; in the assay on HCT-116 (setting [22]), 0.02 µM; in the assay with SK-BR-3, 1.29 µM; in the assay on MDA-MB-231 [6], 1.83 µM; in the assay with BT-20 it was 1.31 µM. For the same compound, the IC50 in the assay on Huh-7 (setting [23]) was less than 0.01 µM; with MDA-MB-157 [7], 1.46 µM. Besides, the Activity in the assay on MDA-MB-231 [8] is given as 15.62%; in the assay on MDA-MB-231 [9] it was 10.53%; in the assay on MDA-MB-231 [10] it was 6.83%; in the assay on MDA-MB-231 [20], 7.1%. Also, the Ratio IC50 with MDA-MB-453 [11] is more than 392; in the assay with MDA-MB-157 [12], 2.68; in the assay on MCF-12A [15], 2.99; with T47D [16] it was 3.38; with MDA-MB-361 [17], 65.3; in the assay on MCF7 [18], 2.29. Besides, the Ratio IC50 in the assay on MCF-12A [19] is more than 392. Also, the result in the assay with MDA-MB-231 [13] and with T47D [14] was Active.
